Only a selection was taken, and hits are over-represented in it overall.
INS-1E rescue – rescue of cytokine-induced death in INS-1E beta cells; protection from cytokine-induced ATP loss, % at 10 µM; INS-1E cytokine-induced death, ATP luminescence, 48 h; normalised: neutral wells 0, positive control 100; hit rate 0.1% among 20,000;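 active means mean replicate protection from cytokine-induced ATP loss at least 50% and at least 75% of replicates each reaching 50%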
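Assay system: INS-1E rat insulinoma cells. Amount: 8000 cells per well. Medium: phenol-red-free RPMI with 5% fetal bovine serum. Reagent: IL-1β, TNF-α and IFN-γ cytokine mix. Doses: one compound concentration, pin transfer. Schedule: 48 h co-treatment, 10 min post-lysis read. Detection: CellTiter-Glo luminescence measuring cellular ATP.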
A1 apoptosis 2 – compounds inhibiting A1, read as caspase activation; AID 2465; MEF A1-2A-BIM cells, caspase-Glo luminescence, 3 h; percent of clofoctol response, DMSO zero; caspase activation, % (concentration not given with the values); 24,000 tested, under 10 active; in the data active means caspase activation above about 5.9%
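System: mouse embryonic fibroblasts co-expressing A1 and BIM (A1-2A-BIM), primed for A1 dependence; amount: 2500 cells/well; doses: 50 nL pinned compound; schedule: cells settled overnight, compound exposure 3 h at 37 °C, 5% CO2; detection: Caspase-Glo 3/7 luminescence, 1 h at room temperature; read-out: Caspase-3/7 activation, seen as rise in luminescence signal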
T cruzi HTS – blocks T. cruzi growth inside host cells | hit rate 4.9% among 22,000 | activity score (inhibition), % at 5.01 µM | intracellular Trypanosoma cruzi in host cells, plate reader; in the data active means activity score above about 55%;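 further: parasites and compound incubated about four days before reading; 0% = median of neutral control wells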
* marks the source's active call; other numbers are inactive results; . = not tested or not shown.

SMILES | INS-1E rescue | A1 apoptosis 2 | T cruzi HTS
C[C@H]1CN([C@@H](C)CO)C(=O)Cc2cc(NS(=O)(=O)c3cccs3)ccc2O[C@@H]1CN(C)C(=O)Nc1ccc(C(F)(F)F)cc1 | -4 | . | -9
C[C@H]1CN([C@@H](C)CO)C(=O)Cc2cc(NC(=O)NC3CCCCC3)ccc2O[C@@H]1CN(C)Cc1ccc(C(=O)Nc2ccccc2N)cc1 | . | -1 | .
COc1ccc(S(=O)(=O)Nc2cccc3c2O[C@H](CN(C)Cc2ccncc2)[C@@H](C)CN([C@@H](C)CO)C3=O)cc1 | 8 | 2 | -17
C[C@H]1CN([C@@H](C)CO)C(=O)CCCn2cc(nn2)CO[C@@H]1CN(C)Cc1ccc(Oc2ccccc2)cc1 | . | 0 | 32
CCCC[C@H]1OB(O)C[C@H]2C1=C(COc1ccccc1)C[C@H]1C(=O)N(Cc3ccccc3)C(=O)[C@H]12 | . | 0 | .
C[C@@H]1CN([C@H](C)CO)C(=O)Cc2cc(NC(=O)C3CCCCC3)ccc2O[C@H]1CN(C)Cc1ccc(Cl)c(Cl)c1 | -31 | . | 50
C[C@H](CO)N1C[C@H](C)[C@@H](CN(C)Cc2ccc(Oc3ccccc3)cc2)Oc2c(NC(=O)c3nc4ccccc4s3)cccc2C1=O | -26 | . | 66*
Cc1ccc(S(=O)(=O)N(C)C[C@H]2Oc3c(NC(=O)c4nc5ccccc5s4)cccc3C(=O)N([C@H](C)CO)C[C@H]2C)cc1 | 4 | . | 16
C[C@H](CO)N1C[C@H](C)[C@H](CN(C)C(=O)Nc2ccc(C(F)(F)F)cc2)OCCCC[C@H](C)Oc2ccc(NS(=O)(=O)c3ccc(F)cc3)cc2C1=O | . | -2 | .
C[C@@H]1CN([C@@H](C)CO)C(=O)Cc2cc(NS(=O)(=O)c3ccc(Cl)cc3)ccc2O[C@@H]1CN(C)S(=O)(=O)c1ccc(Cl)cc1 | -5 | . | 67*
Cc1noc(C)c1S(=O)(=O)Nc1ccc2c(c1)CC(=O)N([C@H](C)CO)C[C@@H](C)[C@@H](CN(C)Cc1ccc(-c3ccccc3)cc1)O2 | -21 | -2 | 60*
C[C@H]1CN([C@@H](C)CO)C(=O)Cc2cc(NS(=O)(=O)c3cccs3)ccc2O[C@@H]1CN(C)Cc1ccc(-c2ccccc2)cc1 | -15 | -1 | 56*
[N-]=[N+]=NCc1ccccc1C[C@@]1(C(=O)NCC(O)CO)N=C(c2ccc(OCCCO)cc2)O[C@@H]1c1ccccc1 (some centres undefined) | . | 5.9* | .
COc1ccc(CN(C)C[C@@H]2OCCCC[C@@H](C)Oc3ccc(NC(=O)Nc4ccc5c(c4)OCO5)cc3C(=O)N([C@@H](C)CO)C[C@@H]2C)cc1 | . | -1 | .
C[C@H]1CN([C@@H](C)CO)C(=O)c2cccc(NC(=O)c3nc4ccccc4s3)c2O[C@H]1CN(C)Cc1ccc(Oc2ccccc2)cc1 | -24 | 0 | 68*
C[C@H](CO)N1C[C@H](C)[C@@H](CN(C)C(=O)Nc2ccccc2)Oc2ccc(NC(=O)c3ccncc3)cc2C1=O | 2 | 0 | 13
C[C@@H]1CN([C@H](C)CO)C(=O)c2cc(NC(=O)Nc3cccc4ccccc34)ccc2O[C@@H]1CN(C)S(=O)(=O)c1cn(C)cn1 | 11 | . | -1
Cc1noc(C)c1S(=O)(=O)Nc1ccc2c(c1)CC(=O)N([C@@H](C)CO)C[C@H](C)[C@@H](CN(C)Cc1ccc(C(F)(F)F)cc1)O2 | 0 | . | 61*
Cc1ccc(S(=O)(=O)Nc2ccc3c(c2)CC(=O)N([C@@H](C)CO)C[C@@H](C)[C@@H](CN(C)Cc2ccc(Oc4ccccc4)cc2)O3)cc1 | -19 | . | 70*
C[C@@H]1CN([C@@H](C)CO)C(=O)c2cccc(NC(=O)Nc3ccc(C(F)(F)F)cc3)c2O[C@H]1CN(C)Cc1ccc2c(c1)OCO2 | -60 | . | 90*
C[C@H](CO)N1C[C@H](C)[C@H](CN(C)S(C)(=O)=O)Oc2ccc(NS(C)(=O)=O)cc2CC1=O | 0 | . | -7
C[C@@H]1CCCCO[C@H](CN(C)C(=O)Nc2ccc(C(F)(F)F)cc2)[C@H](C)CN([C@@H](C)CO)C(=O)c2cc(NC(=O)Nc3ccc4c(c3)OCO4)ccc2O1 | . | -1 | .
COc1ccc(NC(=O)Nc2ccc3c(c2)C(=O)N([C@@H](C)CO)C[C@H](C)[C@H](CN(C)C(=O)Nc2cccc4ccccc24)O3)cc1 | . | -1 | 13
CC(C)NC(=O)N(C)C[C@H]1Oc2ccc(NC(=O)Cn3cnnn3)cc2CC(=O)N([C@@H](C)CO)C[C@H]1C | -2 | 1 | -3
C[C@H]1CN([C@@H](C)CO)C(=O)Cc2cc(NC(=O)Cc3cn(C)c4ccccc34)ccc2O[C@H]1CN(C)Cc1ccc(C(F)(F)F)cc1 | -52 | 2 | 75*
SMILES | INS-1E rescue | A1 apoptosis 2 | T cruzi HTS
C[C@H](CO)N1C[C@H](C)[C@@H](CN(C)Cc2ccc(C(=O)Nc3ccccc3N)cc2)Oc2c(NC(=O)c3nc4ccccc4s3)cccc2C1=O | 2 | 0 | 71*
COc1ccc(S(=O)(=O)Nc2ccc3c(c2)CC(=O)N([C@H](C)CO)C[C@@H](C)[C@H](CN(C)C(=O)Nc2c(C)noc2C)O3)cc1 | -4 | . | -16
C[C@@H]1CN([C@H](C)CO)C(=O)CCCn2nncc2CO[C@H]1CN(C)S(=O)(=O)c1ccc(-c2ccccc2)cc1 | 2 | 1 | -4
C[C@H]1CN([C@@H](C)CO)C(=O)CCCn2nncc2CO[C@@H]1CN(C)S(=O)(=O)c1ccc(-c2ccccc2)cc1 | . | . | 84*
C[C@H]1CCCCO[C@H](CN(C)Cc2ccncc2)[C@@H](C)CN([C@@H](C)CO)C(=O)c2cc(N(C)C)ccc2O1 | . | 2 | .
C[C@H](CO)N1C[C@H](C)[C@H](CN(C)S(=O)(=O)c2ccc(F)cc2)Oc2ccc(NC(=O)Nc3ccc(C(F)(F)F)cc3)cc2C1=O | . | -2 | 14
Cc1ccc(S(=O)(=O)Nc2ccc3c(c2)C(=O)N([C@@H](C)CO)C[C@@H](C)[C@@H](CN(C)C(=O)Nc2ccccc2)O3)cc1 | -3 | 0 | 0
COc1ccc(NC(=O)N(C)C[C@@H]2OCCCC[C@@H](C)Oc3ccc(NC(=O)CCCN(C)C)cc3C(=O)N([C@H](C)CO)C[C@@H]2C)cc1 | 5 | . | -17
C[C@H](CO)N1C[C@H](C)[C@H](CN(C)S(=O)(=O)c2ccccc2)Oc2ncc(-c3ccccc3)cc2C1=O | . | 2 | 16
Cc1noc(C)c1S(=O)(=O)N(C)C[C@@H]1Oc2ccc(NC(=O)CCCCCC(=O)Nc3ccccc3N)cc2CC(=O)N([C@H](C)CO)C[C@@H]1C | . | 1 | .
C[C@@H]1CN([C@@H](C)CO)C(=O)Cc2cc(NC(=O)CCC(F)(F)F)ccc2O[C@H]1CN(C)Cc1ccc(Oc2ccccc2)cc1 | . | 0 | .
COc1ccc(NC(=O)Nc2ccc3c(c2)C(=O)N([C@H](C)CO)C[C@@H](C)[C@H](CN(C)S(=O)(=O)c2ccc(Cl)cc2)O3)cc1 | -3 | 1 | 6
CCCC(O)C#Cc1cnc2c(c1)C(=O)N([C@H](C)CO)C[C@H](C)[C@H](CN(C)S(=O)(=O)c1ccc(F)cc1)O2 (some centres undefined) | . | 0 | 18
COc1ccc(S(=O)(=O)N(C)C[C@H]2Oc3ccc(NC(=O)Nc4ccc(C(F)(F)F)cc4)cc3CC(=O)N([C@H](C)CO)C[C@H]2C)cc1 | 3 | 0 | 65*
COc1ccc(S(=O)(=O)N(C)C[C@H]2Oc3ccc(NC(=O)Nc4ccc5c(c4)OCO5)cc3CC(=O)N([C@H](C)CO)C[C@H]2C)cc1 | 8 | 1 | -23
C[C@@H]1CN([C@@H](C)CO)C(=O)c2cccc(NC(=O)c3ccc(-c4nccs4)cc3)c2O[C@H]1CN(C)Cc1ccc(C(=O)Nc2ccccc2N)cc1 | 19 | . | 48
CNC[C@@H]1Oc2ccc(NC(=O)Nc3ccc(C(F)(F)F)cc3)cc2C(=O)N([C@@H](C)CO)C[C@H]1C | -6 | 1 | 6
C[C@H]1CN([C@@H](C)CO)C(=O)Cc2cc(NS(=O)(=O)c3cn(C)cn3)ccc2O[C@@H]1CN(C)S(=O)(=O)c1cccs1 | 0 | -1 | -13
